The text below walks through data of the RNAGym collection of RNA variant scans (doi:10.1126/science.aae0568).

This sample holds only a part of the variants without activity.

B1: tRNA (parent)
chain: GUUCCGUUGGCGUAAUGGUAACGCGUCUCCCUCCUAAGGAGAAGACUGCGGGUUCGAGUCCCGUACGGAACG

The variants in the series derive from B1. Nature of the series: yeast fitness relative to wild type (ratio to wild type); higher = fitter; tRNA-Arg(CCU), competitive growth, 37 C, YPD. In a few lines: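 Variants of the tRNA-Arg(CCU) gene, chemically synthesised with a 3% per-site mutation rate at 69 sites, were placed at the native genomic locus in Saccharomyces cerevisiae. The pooled strains were competed in YPD at 37°C for 24 hours in six parallel replicates. Gene amplicons from the start population and from each end population were read by 100-nucleotide paired-end sequencing. Darwinian fitness relative to wild type came from changes in genotype frequencies; genotypes needed ≥ 100 starting reads, and estimates < 0.5 were set to 0.5.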
As for A65U A70G, the yeast fitness is 1.05. As to U53G A65U, the yeast fitness was 0.635. Consider G52A G63A, for which the yeast fitness was determined as 0.546. Take G52A G63C: the yeast fitness is 0.652. For U53A G56C, the yeast fitness is at most 0.5. Regarding C61G G67U, the yeast fitness was determined as 0.61. Turning to G48C G67C, the yeast fitness turned out to be 0.563. For the variant C55U U64A C66A, the yeast fitness is at most 0.5.

In the case of G48A C62G C66A, the yeast fitness was at most 0.5. For the variant A57G C66U, the yeast fitness was 0.816. In the case of U53A G67A, the yeast fitness amounted to 0.686. For C49A G51C U59A, the yeast fitness was at most 0.5.

C62G G67C: the yeast fitness is 0.614. With A57G A65G, the yeast fitness turned out to be 1.02. In the case of U53C C66U, the yeast fitness was determined as 0.814. Regarding G56A C60G, the yeast fitness is 0.681. U54C G68A: the yeast fitness came out at 0.937. In the case of U53G G56C G67C, the yeast fitness came out at 0.605. C49U A69U: the yeast fitness turned out to be 1.01. In the case of C49A A65U G67A it was 0.529.

As to U54C C62U, the yeast fitness was determined as 0.815.

Consider G58A A70U, for which the yeast fitness amounted to 0.955. With C55G C60A, the yeast fitness turned out to be 0.536. For the variant C49A C55U, the yeast fitness was determined as 0.606. In the case of G52A C60A A69G it was at most 0.5. Consider C49G G51A, for which the yeast fitness was found to be 0.637. Turning to C49A G67U, the yeast fitness is 0.746.

In the case of C62G G63A, the yeast fitness was determined as 0.796.

Turning to G58A C62U A69C, the yeast fitness worked out at 1.1.

Take C60G G68A: the yeast fitness is 0.695. With G48A C61U A65C, the yeast fitness was at most 0.5.

As to A57C C60A, the yeast fitness was at most 0.5. Regarding C49U A65G G67A A69U, the yeast fitness was at most 0.5.

With G48C G51C, the yeast fitness was determined as 0.591.

For G48C C49A U53A G56A G58C G68C, the yeast fitness is at most 0.5. For the variant C55U A57U, the yeast fitness was determined as 0.634. On to U53A A57C, for which the yeast fitness came out at 0.623. In the case of A57U A70U, the yeast fitness came to 0.69. In the case of G50A U59A it was 0.831. For C49G G52A A57C, the yeast fitness was at most 0.5. As to G51A G58A A65U, the yeast fitness is 0.713. With C55G U59A A70G, the yeast fitness was found to be 0.731. For the variant G48C U54G C55U, the yeast fitness is at most 0.5. For G50C U54A, the yeast fitness was 0.524. As for G48A G51C C61G, the yeast fitness is 1.02.

In the case of C55A U64C, the yeast fitness was determined as 0.623. The result for C49G A57C A70G reads 0.552; that for G51A A69C, 0.979.

For the variant C55U C61G C62G, the yeast fitness is 0.629. With A57U A65G, the yeast fitness amounted to 0.753. For A57G A70G, the yeast fitness came to 0.889. With C49U G56A G67A, the yeast fitness was 0.593. Regarding G63A G67A, the yeast fitness was 0.693. With G50C G67A, the yeast fitness was determined as 0.816. In the case of G51A C60G, the yeast fitness amounted to 0.596.

Turning to G51A C60A, the yeast fitness stood at 0.599. The result for A57C U64G C66U reads at most 0.5.

On to C49U U59C C61U, for which the yeast fitness came out at 0.618. Take U54A C61G: the yeast fitness turned out to be 0.63.

On to C60G G67A, for which the yeast fitness was 0.584. In the case of A57C G67C it was 0.707; in that of A57C A70G, 0.664. Regarding C62U G63C U64C, the yeast fitness is 0.789. In the case of C60A G68C, the yeast fitness was found to be 0.734. As for A65C A70C, the yeast fitness was 1.03. In the case of C55G G68C it was 0.624; in that of G52C G63A A65G, at most 0.5; in that of C49G U54C, 1.01. For G51C U54A, the yeast fitness was at most 0.5.

With G63A A69G, the yeast fitness stood at 0.878. Consider G63A A69C, for which the yeast fitness was determined as 0.941.

With U59A A70C, the yeast fitness was 0.741. Take G58A A69U: the yeast fitness was 0.986.

In the case of G48A U53G, the yeast fitness stood at 0.599. Turning to G48C A57G, the yeast fitness is 0.705. In the case of G48C A57U it was 0.622; in that of C60A U64A, 0.561. U54C C66U A69U: the yeast fitness is 0.62. As for C49G C60U C62U U64A, the yeast fitness was at most 0.5. On to G58C G63A, for which the yeast fitness worked out at 0.873.

On to C49U C55G, for which the yeast fitness turned out to be 0.885. In the case of G56C A57U G58A it was at most 0.5. In the case of U54C U64C, the yeast fitness was 0.758.

Regarding G50A C60A, the yeast fitness came to 0.581. C61G C66G: the yeast fitness turned out to be 0.625. With G50C G52A C61G, the yeast fitness was 0.722. Turning to A57C U64G, the yeast fitness is 0.512. In the case of C60U C62G A70G it was 0.521. As for U54C C66U, the yeast fitness stood at 0.767. Consider G56C A69C A70U, for which the yeast fitness worked out at 0.605. In the case of C62A A65U, the yeast fitness was 0.772.

With C49G C66A, the yeast fitness came out at 0.654. In the case of C55A A65C it was 0.603; in that of U59A C66A, 0.63. Turning to C49G G68U, the yeast fitness was 0.808.

As for A57U A69G, the yeast fitness came out at 0.665. In the case of G50C G56A G58A it was 0.64; in that of C55A G63C, 0.603; in that of U54C A70U, 0.869. As to C49U U54G C61U, the yeast fitness was at most 0.5. As for A65G A69C, the yeast fitness was determined as 0.984. The result for C61A G68A reads 0.716; that for G56C A57C C61G, at most 0.5; that for U59C G68A, 0.817.

Take G48C G63C A70C: the yeast fitness is at most 0.5. For the variant G56A U59C A65C, the yeast fitness came to 0.738. The result for C55G C61U reads 0.743; that for G58C C61A A69U, 0.55; that for U53A U59A, 0.664. On to U59C A70G, for which the yeast fitness came to 1.01. On to C55U U64C, for which the yeast fitness stood at 0.873. With C61A A65U, the yeast fitness was determined as 0.604. On to U59A G63A, for which the yeast fitness is 0.872. For the variant G50C C62G A70U, the yeast fitness came out at 0.606.

As for G63A A70C, the yeast fitness was 0.973. As for G63A A70U, the yeast fitness stood at 0.816. C49U C62G C66U: the yeast fitness came to 0.608. For the variant C55U C61U, the yeast fitness stood at 0.75.

With C49A G63C A69G, the yeast fitness is at most 0.5. The result for C49G G52A C61G reads 0.534. For the variant G52C A57C, the yeast fitness came out at 0.526.

For the variant G58C C62G, the yeast fitness amounted to 0.755.

C60G C66G A70C: the yeast fitness is at most 0.5. Take G58A C66U G67U: the yeast fitness came to 0.543. The result for C61G C62U reads 0.613.

Take C61U A69C: the yeast fitness is 0.882. A65C G68C: the yeast fitness was determined as 0.778. Turning to C49U U53C A69C, the yeast fitness came out at 0.597. In the case of G56A A57G it was 0.905; in that of G56A A57C, 0.699; in that of G51A G56A U59C, 0.565.

For the variant C49U A57G, the yeast fitness stood at 0.865. For G50A G63A, the yeast fitness is 0.943. In the case of G48C C49U it was 0.787. As for C49G C55A, the yeast fitness worked out at 0.619.

Turning to A57U U59A A65C, the yeast fitness is at most 0.5. In the case of A57C C61G A69C it was at most 0.5; in that of C49A A57U, 0.55. For C55U G58A U59C C62U, the yeast fitness is at most 0.5. Take C60U A69C: the yeast fitness amounted to 0.713.

In the case of C60U A69G, the yeast fitness is 0.572. With C55U G58A, the yeast fitness came to 0.642.

For the variant C49A G51A C55A C60A, the yeast fitness is at most 0.5. Turning to A57G, the yeast fitness came to 0.998. A57U: the yeast fitness was determined as 0.731. As to A57C, the yeast fitness stood at 0.62. For the variant G50A C61A, the yeast fitness was 0.744.

Turning to A57U C62A, the yeast fitness is 0.629. Regarding G51A G56C, the yeast fitness worked out at 0.597. As for U53G C66U, the yeast fitness is 0.604. Regarding G48C C49U C55U, the yeast fitness came out at 0.663. For the variant G51C A65C C66U, the yeast fitness is at most 0.5. For the variant A57G A69G A70G, the yeast fitness worked out at 0.704.

Take G58C C66U: the yeast fitness came out at 0.982. On to U59A C60U, for which the yeast fitness stood at 0.74.

With U59G G63C, the yeast fitness amounted to 0.639. For U59A A65U, the yeast fitness came out at 0.636.

As for G52A G56U, the yeast fitness was found to be 0.554. As to C55A A57C C66U, the yeast fitness is at most 0.5. For the variant U54C G58A, the yeast fitness was 0.834.

Consider G56U A69C, for which the yeast fitness is 0.717.

Consider G52C G56A, for which the yeast fitness is 0.689. For the variant C55U G67C, the yeast fitness is 0.677. In the case of U53C A69C, the yeast fitness came out at 0.881.

Turning to G48A G56U G58A, the yeast fitness is at most 0.5. For G48C A70C, the yeast fitness amounted to 0.784. G48C A70G: the yeast fitness came to 0.901.
